pIC50: −log10 of the molar value.
Experiments:
[1] = target: T1, Proteinase-activated receptor 4 (Homo sapiens) (UniProt Q96RI0); assay: Antagonist activity at PAR4 in human platelet-rich plasma assessed as inhibition of PAR4 AP AYPGKF-NH2-induced platelet aggregation at 0.2 uM by photo-turbidimetry assay relative to control; format: functional
T1 sequence (whole entry): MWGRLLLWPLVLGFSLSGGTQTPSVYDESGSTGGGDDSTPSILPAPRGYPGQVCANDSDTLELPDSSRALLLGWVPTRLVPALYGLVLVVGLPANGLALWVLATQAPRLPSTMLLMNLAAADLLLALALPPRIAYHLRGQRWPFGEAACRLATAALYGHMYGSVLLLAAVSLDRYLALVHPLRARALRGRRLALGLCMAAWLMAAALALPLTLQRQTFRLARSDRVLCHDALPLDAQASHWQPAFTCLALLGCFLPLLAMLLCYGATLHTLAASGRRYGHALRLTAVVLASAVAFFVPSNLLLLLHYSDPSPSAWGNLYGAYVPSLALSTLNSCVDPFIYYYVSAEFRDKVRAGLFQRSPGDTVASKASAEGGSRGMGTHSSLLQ
Procedure, shortened: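 Human PRP from donated blood, spun at 160×g for 15 min, then adjusted to 3×10⁸/mL with PPP (2000×g, 15 min). Compound or saline vehicle preincubated with PRP for 5 min at 37 °C. Aggregation induced by AYPGKF-NH₂; maximal aggregation measured by light transmittance for 5 min. Percent inhibition at a single point; IC50 from ≥5 concentrations by curve fitting.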

[2] = target: T2, Proteinase-activated receptor 1 (Homo sapiens, UniProt P25116); assay: Antagonist activity at human PAR1 expressed in Ga15-HEK293 cells assessed as reduction in PAR1 AP SFFLRR-NH2-induced cytosolic calcium incubated for 24 hrs by FLIPR - calcium mobilization assay; format: functional, cell-based
T2 sequence (P25116 whole entry): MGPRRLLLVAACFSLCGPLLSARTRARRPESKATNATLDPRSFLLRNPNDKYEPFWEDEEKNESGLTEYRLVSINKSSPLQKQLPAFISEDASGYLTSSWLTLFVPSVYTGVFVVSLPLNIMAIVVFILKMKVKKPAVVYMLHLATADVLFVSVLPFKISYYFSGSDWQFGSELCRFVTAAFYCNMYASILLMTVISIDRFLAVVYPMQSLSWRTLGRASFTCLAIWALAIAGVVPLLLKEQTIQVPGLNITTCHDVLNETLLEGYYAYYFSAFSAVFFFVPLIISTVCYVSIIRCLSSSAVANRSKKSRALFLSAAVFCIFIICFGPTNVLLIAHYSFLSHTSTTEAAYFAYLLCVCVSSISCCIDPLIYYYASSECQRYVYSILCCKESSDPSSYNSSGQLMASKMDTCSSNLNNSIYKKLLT
Procedure, shortened: (§1)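 HEK293/Gα15 cells stably expressing human PAR1, PAR2 or PAR4, seeded at 45,000 cells/well and grown for 24 h at 37 °C, 5% CO₂. Cells loaded with calcium dye for 60 min at 37 °C in the dark. Compounds diluted from DMSO in HBSS and preincubated in the dark at room temperature. Agonists: SFFLRR (PAR1), 2-furoyl-LIGRLO-NH₂ (PAR2), AYPGKF-NH₂ (PAR4). Fluorescence read on FLIPR; 10-point half-log curves; mean of ≥2 determinations.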

[3] = target: T3, Proteinase-activated receptor 2 (Homo sapiens, UniProt P55085); assay: Antagonist activity at human PAR2 expressed in Ga15-HEK293 cells assessed as reduction in PAR2 AP 2-furoyl-LIGRLO-NH2-induced cytosolic calcium incubated for 24 hrs by FLIPR - calcium mobilization assay; format: functional, cell-based; procedure, shortened: as §1
T3 sequence (P55085 whole entry): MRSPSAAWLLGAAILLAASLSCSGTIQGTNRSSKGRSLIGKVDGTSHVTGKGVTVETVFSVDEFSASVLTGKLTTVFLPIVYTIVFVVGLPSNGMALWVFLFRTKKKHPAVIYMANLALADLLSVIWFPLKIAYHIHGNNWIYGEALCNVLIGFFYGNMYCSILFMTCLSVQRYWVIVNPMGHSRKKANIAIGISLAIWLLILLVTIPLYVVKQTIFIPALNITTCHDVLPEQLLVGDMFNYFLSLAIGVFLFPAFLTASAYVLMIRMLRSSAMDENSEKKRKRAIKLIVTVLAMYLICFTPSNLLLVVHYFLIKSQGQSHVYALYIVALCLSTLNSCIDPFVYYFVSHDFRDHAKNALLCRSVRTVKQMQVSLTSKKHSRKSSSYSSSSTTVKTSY

[4] = target: T4, Proteinase-activated receptor 4 (Homo sapiens, UniProt Q96RI0); assay: Antagonist activity at human PAR4 expressed in Ga15-HEK293 cells assessed as reduction in PAR4 AP AYPGKF-NH2-induced cytosolic calcium incubated for 24 hrs by FLIPR - calcium mobilization assay; format: functional, cell-based; procedure, shortened: as §1
T4 sequence (Q96RI0 whole entry): T1 sequence (whole entry)

Row | Structure (SMILES) | inhibition [1] | other results
1 | CCc1cc(-c2nc3c(s2)CCCC3)c2ncn(C)c(=O)c2c1 | 25.7% | 
2 | COc1ccccc1-c1cc(C)cc2c(=O)n(C)cnc12 | 17.4% | 
3 | Cc1cc(-c2nc3c(Cl)cc(OCCNC(=O)c4ccccc4)cc3s2)c2ncn(C)c(=O)c2c1 |  | inhibition ([1]; filed as antagonist): 94.5%
4 | Cc1ccc(S(=O)(=O)NCCOc2cc(Cl)c3nc(-c4cc(C)cc5c(=O)n(C)cnc45)sc3c2)cc1 | 30.5% | 
5 | Cc1cc(-c2ccccc2F)c2ncn(C)c(=O)c2c1 | 16% | 
6 | Cc1cc(-c2nc3c(Cl)cc(OCCNS(=O)(=O)c4ccccc4)cc3s2)c2ncn(C)c(=O)c2c1 | 17.9% | 
7 | Cc1cc(-c2nc3c(s2)CCCC3)c2ncn(C)c(=O)c2c1 |  | pIC50 [2]: < 5.50; pIC50 [3]: < 6.00; pIC50 [4]: 8.24
8 | Cc1cc(-c2cc3ccccc3o2)c2ncn(C)c(=O)c2c1 |  | inhibition ([1]; filed as antagonist): 44.4%
9 | C#CCn1cnc2c(-c3nc4c(F)cc(OC)cc4s3)cc(C)cc2c1=O | 27.7% | 
10 | COc1cc(Cl)c2nc(-c3cc(C)cc4c(=O)n(C)c(C)nc34)sc2c1 | 39.8% | 
11 | CCCCc1cc(-c2nc3c(s2)CCCC3)c2ncn(CC)c(=O)c2c1 |  | inhibition ([1]; filed as antagonist): 9.3%
12 | Cc1cc(-c2ccc(F)cc2O)c2ncn(C)c(=O)c2c1 | 6.5% | 
13 | CCOCn1cnc2c(-c3nc4c(s3)CCCC4)cc(C)cc2c1=O | 15.1% | 
14 | CCCCc1cc(-c2nc3c(s2)CCCC3)c2ncn(C)c(=O)c2c1 | 25.7% | 
15 | COc1cc(Cl)c2nc(-c3cccc4c(=O)n(C)cnc34)sc2c1 | 25.6% | 
16 | Cc1cc(-c2nc3c(s2)CCCC3)c2nc(C)n(C)c(=O)c2c1 | 17% | 
17 | Cc1cc(-c2nc3c(Cl)cc4c(c3s2)OCCO4)c2ncn(C)c(=O)c2c1 | 35.7% | 
18 | COCn1cnc2c(-c3nc4c(s3)CCCC4)cc(C)cc2c1=O | 35.7% | 
19 | Cc1cc(-c2cccc(Cl)c2Cl)c2ncn(C)c(=O)c2c1 | 34.3% | 
20 | COCn1cnc2c(-c3nc4c(Cl)cc(OC)cc4s3)cc(C)cc2c1=O |  | inhibition ([1]; filed as antagonist): 45.3%
21 | Cc1cc(-c2nc3c(Cl)cc(Cl)cc3s2)c2ncn(C)c(=O)c2c1 | 21.3% | 
